The record followed here is ChEMBL document CHEMBL4680142, “Thiazolidine-2,4-dione-based irreversible allosteric IKK-β kinase inhibitors: Optimization into in vivo active anti-inflammatory agents” (Eur J Med Chem, 2020).

A value given as a limit tells only on which side of the number the result lay.

The nature of data set [1]: Metabolic stability in rat plasma assessed as parent compound remaining at 1 uM measured upto 2 hrs by LC-MS/MS analysis. It counts as ADME, cell-free. The settings on record: read-out: Stabilty. A digest of the protocol: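 Rat plasma incubated with 1 µM compound at 37 °C for 0, 15, 30, 60 and 120 min. After separation, remaining compound quantified by LC-MS/MS as % remaining.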

Data set [2] relates to RAW264.7. The data set can be described thus: Antiinflammatory activity against mouse RAW264.7 cells assessed as reduction in LPS-induced TNF-alpha level incubated for 1 hr followed by LPS stimulation and measured after 24 hrs by ELISA. It counts as functional, cell-based. The method, boiled down:
(§1)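 RAW 264.7 cells (DMEM, 10% FBS, 37 °C, 5% CO2) plated at 2×10^5 cells/mL and left overnight. Compounds (0.1, 1, 10 µM) or NS-398 given for 1 h, then LPS 10 ng/mL for 24 h. Culture medium assayed by ELISA: competitive colorimetric for PGE2/TNF-α, mouse DuoSet for TNF-α/IL-6. IC50 is the concentration lowering the mediator to 50%.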

The subject of data set [3] is RAW264.7. The data set can be described thus: Antiinflammatory activity against mouse RAW264.7 cells assessed as reduction in LPS-induced PGE2 level incubated for 1 hr followed by LPS stimulation and measured after 24 hrs by ELISA. It counts as functional, cell-based. A digest of the protocol:
as §1
In general terms: ELISA stands for enzyme-linked immunosorbent assay.

For data set [4], the system named is RAW264.7. Put plainly: Antiinflammatory activity against mouse RAW264.7 cells assessed as reduction in LPS-induced PGE2 production at 10 uM incubated for 1 hr followed by LPS stimulation and measured after 24 hrs by ELISA (reference value: 33.64 ng/ml). It counts as functional. The note with it: time 25 hrs. A digest of the protocol:
as §1

For data set [5], the target named is T1, Inhibitor of nuclear factor kappa-B kinase subunit beta (Homo sapiens) (UniProt O14920).
T1 sequence (whole entry): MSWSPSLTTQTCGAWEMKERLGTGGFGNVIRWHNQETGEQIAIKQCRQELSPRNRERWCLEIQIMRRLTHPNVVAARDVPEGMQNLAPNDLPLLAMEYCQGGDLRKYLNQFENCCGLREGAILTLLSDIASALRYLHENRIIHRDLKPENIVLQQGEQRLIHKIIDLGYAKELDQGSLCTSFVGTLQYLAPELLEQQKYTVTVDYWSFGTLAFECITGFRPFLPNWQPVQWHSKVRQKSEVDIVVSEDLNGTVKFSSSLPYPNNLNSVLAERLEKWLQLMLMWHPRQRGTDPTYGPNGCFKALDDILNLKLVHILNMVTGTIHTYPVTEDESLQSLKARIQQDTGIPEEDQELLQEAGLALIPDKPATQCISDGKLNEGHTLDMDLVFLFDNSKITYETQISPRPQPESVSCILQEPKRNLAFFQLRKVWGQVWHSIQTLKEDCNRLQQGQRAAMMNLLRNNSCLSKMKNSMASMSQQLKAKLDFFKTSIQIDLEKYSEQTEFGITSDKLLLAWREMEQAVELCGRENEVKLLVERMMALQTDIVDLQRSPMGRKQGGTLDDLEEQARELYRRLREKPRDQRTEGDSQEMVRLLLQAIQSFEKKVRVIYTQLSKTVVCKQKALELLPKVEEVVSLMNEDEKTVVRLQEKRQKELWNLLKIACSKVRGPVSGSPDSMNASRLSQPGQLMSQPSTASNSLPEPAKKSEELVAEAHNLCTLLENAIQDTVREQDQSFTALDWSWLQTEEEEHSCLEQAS
The data set can be described thus: Allosteric inhibition of IKKbeta (unknown origin) assessed as inactivation constant using 5FAM-GRHDSGLDSMK-NH2 as substrate incubated for 10 mins followed by substrate addition and measured upto 60 mins by TR-FRET assay. The settings on record: filed as negative allosteric modulator, time 70.0 min. A digest of the protocol:
(§2)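 IKK2 (0.5 µg/mL) in 10 mM Tris-HCl pH 7.2, 10 mM MgCl2, 0.05% NaN3, 1 mM DTT, 0.01% Tween-20, room temperature. Compound (30 to 0.001 µM, ten roughly three-fold dilutions) preincubated 10 min with enzyme. Reaction started with 1 µM 5FAM-IκBα peptide and 3 µM ATP, run 0, 20, 40 or 60 min. IMAP binding reagent/terbium donor detection, TR-FRET read at 495/520 nm. Kobs fitted against concentration by nonlinear regression.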
Background: TR-FRET usually uses a lanthanide donor and a delayed reading to cut background.

Data set [6] has as its system RAW264.7. The data set can be described thus: Antiinflammatory activity against mouse RAW264.7 cells assessed as reduction in LPS-induced NO level incubated for 1 hr followed by LPS stimulation and measured after 24 hrs by Griess reagent based assay. The data set is classed as functional, cell-based. A digest of the protocol:
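RAW 264.7 cells in 24-well plates received compounds (0.1, 1, 10 µM) or L-NIL 40 µM positive control, then LPS 1 µg/mL for 24 h. Nitrite in the medium measured by Griess reaction as an NO surrogate. Values referenced to levels before and after LPS stimulation.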

Data set [7] has as its target T2, Inhibitor of nuclear factor kappa-B kinase subunit beta (Homo sapiens, UniProt O14920).
T2 sequence (O14920 whole entry): T1 sequence (whole entry)
The data set can be described thus: Allosteric inhibition of IKKbeta (unknown origin) using 5FAM-GRHDSGLDSMK-NH2 as substrate incubated for 10 mins followed by substrate addition and measured after 20 mins by TR-FRET assay. A digest of the protocol:
(§3)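 Kinetic IMAP TR-FRET run with 0.5 µg/mL IKK2 in 10 mM Tris-HCl pH 7.2, 10 mM MgCl2, 0.05% NaN3, 1 mM DTT, 0.01% Tween-20. Compound (ten doses, 30 to 0.001 µM) pre-incubated with enzyme 10 min, then 1 µM IκBα-derived substrate and 3 µM ATP added. Room temperature. Reactions run 0, 20, 40 or 60 min. Ten-point curves fitted by nonlinear regression.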

Data set [8] addresses T2, Inhibitor of nuclear factor kappa-B kinase subunit beta. The data set can be described thus: Allosteric inhibition of IKKbeta (unknown origin) using 5FAM-GRHDSGLDSMK-NH2 as substrate incubated for 10 mins followed by substrate addition and measured after 60 mins by TR-FRET assay. The method, boiled down: as §3
The subject of data set [9] is RAW264.7. The data set can be described thus: Cytotoxicity against mouse RAW264.7 cells assessed as reduction in cell viability incubated for 24 hrs in presence of LPS by MTT assay. The note with it: RAW264.7, 24 h. It counts as cell-based. The method, boiled down:
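MTT viability in RAW 264.7 cells seeded at 1×10^5 cells/mL and incubated overnight. Compounds added with or without LPS (1 µg/mL) for 24 h. MTT for 4 h at 37 °C, formazan dissolved in DMSO, absorbance read at 540 nm. IC80 is the concentration reducing viability to 80% with LPS.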
A general note: Tetrazolium dyes change colour on reduction, which living cells bring about.

The target in data set [10] is T2, Inhibitor of nuclear factor kappa-B kinase subunit beta. The data set can be described thus: Allosteric inhibition of IKKbeta (unknown origin) using 5FAM-GRHDSGLDSMK-NH2 as substrate incubated for 10 mins followed by substrate addition and measured after 40 mins by TR-FRET assay. The method, boiled down:
as §3

Data set [11] deals with T1, Inhibitor of nuclear factor kappa-B kinase subunit beta (Homo sapiens). Put plainly: Allosteric inhibition of IKKbeta (unknown origin) at 0.001 to 30 uM using 5FAM-GRHDSGLDSMK-NH2 as substrate incubated for 10 mins followed by substrate addition and measured after 20 mins by TR-FRET assay relative to control. The settings on record: filed as negative allosteric modulator, dose 0.001-30 µM, time 30.0 min. The method, boiled down:
as §2

The target is the same in data set [12]. The data set can be described thus: Allosteric inhibition of IKKbeta (unknown origin) at 0.001 to 30 uM using 5FAM-GRHDSGLDSMK-NH2 as substrate incubated for 10 mins followed by substrate addition and measured after 60 mins by TR-FRET assay relative to control. The settings on record: filed as negative allosteric modulator, dose 0.001-30 µM, time 70.0 min. A digest of the protocol: as §2

The test system of data set [13] is RAW264.7. Put plainly: Antiinflammatory activity against mouse RAW264.7 cells assessed as reduction in LPS-induced TNF-alpha level at 10 uM incubated for 1 hr followed by LPS stimulation and measured after 24 hrs by ELISA relative to control. The data set is classed as functional. The note with it: time 25 hrs. A digest of the protocol: as §1

For the compound `CN1CCN(CCCCCOc2cccc(N3C(=O)S/C(=C\c4ccc(Oc5ccc([N+](=O)[O-])cc5)cc4)C3=O)c2)CC1`, the remaining at 2 h, 1 µM in [1] turned out to be 83.3%. Moreover, the IC50 with RAW264.7 [2] was 5220 nM; in the data set on RAW264.7 [3], over 10000 nM; in the data set with RAW264.7 [6], over 10000 nM; in [7], 245 nM; in [8], 219 nM; in data set [10], 219 nM. The inhibition result in the data set on RAW264.7 [2] (time 25.0 hrs) was “Dose-dependent effect”; in data set [11], -3.68%; in data set [12] it was -3.88%. For the same compound, the Activity in the data set with RAW264.7 [4] amounted to 19.04 ng/mL. In addition, the Kinact in data set [5] was 0.027 min⁻¹. For the same compound, in the data set with RAW264.7 [9], the IC80 was over 10000 nM. In the data set on RAW264.7 [13], the inhibition at 10 µM is 84%.
On to `CN1CCN(CCCOc2ccc(N3C(=O)S/C(=C\c4ccc(Oc5ccc(C#N)cc5)cc4)C3=O)cc2)CC1`, for which the remaining at 2 h, 1 µM in data set [1] came to 73.6%. Further, the IC50 in the data set with RAW264.7 [2] was 6270 nM; in the data set on RAW264.7 [3] it was 9830 nM; with RAW264.7 [6], over 10000 nM; in data set [7], 347 nM; in [8], 204 nM; in [10], 251 nM. Moreover, in the data set with RAW264.7 [4], the Activity was 16.53 ng/mL. Also, the Kinact in data set [5] came out at 0.013 min⁻¹. In the data set on RAW264.7 [9], the IC80 was over 10000 nM. For the same compound, the inhibition in data set [11] is -7.14%; in data set [12] it was -0.38%. For the same compound, the inhibition at 10 µM with RAW264.7 [13] was 80%.

Usually IC50 stands for the midpoint of a concentration-inhibition curve. The term inhibition denotes the drop in the measured response relative to a control, in per cent. Usually IC80 stands for the point of the concentration-response curve where the effect stands at 80%.
